Assay outcomes from PubChem.
Cl transport mod: modulates chloride dependent transport by human KCC2. Q9H2X9. KCC2 cells, thallium flux FluoZin-2 fluorescence. B-score of Tl+ flux slope (higher = more flux/activation; lower = inhibition) at 10 µM. 190,000 tested, 2.2% active. AID 1456;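 active = thallium flux slope and its plate-corrected score both differing from the plate sample mean at a set confidence after two filtering rounds, in either direction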;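 note: slope of fluorescence scaled to starting intensity during 10 to 20 s after thallium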
Target sequence (Q9H2X9 whole entry, looked up): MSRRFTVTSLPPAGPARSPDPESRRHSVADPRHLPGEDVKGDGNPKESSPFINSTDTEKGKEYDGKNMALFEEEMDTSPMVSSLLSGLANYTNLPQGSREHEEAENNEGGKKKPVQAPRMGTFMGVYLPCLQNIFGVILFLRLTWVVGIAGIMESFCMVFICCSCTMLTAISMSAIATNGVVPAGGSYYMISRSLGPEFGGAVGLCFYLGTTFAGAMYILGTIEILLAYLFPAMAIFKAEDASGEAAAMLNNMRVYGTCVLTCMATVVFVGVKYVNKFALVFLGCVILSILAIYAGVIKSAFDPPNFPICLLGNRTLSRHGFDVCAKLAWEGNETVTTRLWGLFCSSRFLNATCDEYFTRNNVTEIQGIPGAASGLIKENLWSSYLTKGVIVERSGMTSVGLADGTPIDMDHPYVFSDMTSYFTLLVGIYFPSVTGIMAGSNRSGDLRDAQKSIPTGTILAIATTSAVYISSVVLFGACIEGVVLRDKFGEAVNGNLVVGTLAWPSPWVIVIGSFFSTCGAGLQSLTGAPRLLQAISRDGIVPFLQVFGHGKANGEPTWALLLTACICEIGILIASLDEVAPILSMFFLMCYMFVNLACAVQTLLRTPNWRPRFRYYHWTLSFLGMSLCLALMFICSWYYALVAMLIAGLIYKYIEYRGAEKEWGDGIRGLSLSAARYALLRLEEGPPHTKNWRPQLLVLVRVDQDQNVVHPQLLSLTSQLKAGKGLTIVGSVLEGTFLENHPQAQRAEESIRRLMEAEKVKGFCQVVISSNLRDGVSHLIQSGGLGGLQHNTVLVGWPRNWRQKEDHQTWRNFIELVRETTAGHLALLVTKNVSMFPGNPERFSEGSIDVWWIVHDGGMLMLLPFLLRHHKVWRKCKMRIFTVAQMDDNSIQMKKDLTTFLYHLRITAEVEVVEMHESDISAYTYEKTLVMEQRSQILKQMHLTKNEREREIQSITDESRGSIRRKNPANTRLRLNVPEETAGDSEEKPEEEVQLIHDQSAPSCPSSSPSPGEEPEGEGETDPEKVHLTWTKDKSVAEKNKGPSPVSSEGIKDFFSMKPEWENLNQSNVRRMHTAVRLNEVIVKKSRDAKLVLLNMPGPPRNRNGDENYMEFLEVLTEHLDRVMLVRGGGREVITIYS
MrgX1 agonist: activates human MrgX1 receptor signaling. B-score at 10 µM. 310,000 tested, 0.44% active. MrgX1-HEK293 cells, Fluo-4 calcium fluorescence, agonist mode; hits give high values. AID 588627;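 active = calcium response B-score plate-corrected fluorescence ratio at least 3 library SD, with starting fluorescence B-score inside 5 SD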
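Test system: HEK293 cells stably expressing human MrgX1 receptor; amount: 15,000 cells per well; doses: compound delivered in addition one of three; times: overnight plating before 1 h dye loading; detection: Fluo-4 NW calcium-flux fluorescence, kinetic read; read-out basis: B-scored fluorescence response ratio; controls: positive and negative controls per plate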
MrgX1 antagonist: human MrgX1 receptor antagonism, primary screen; Q96LB2; MRGX1-HEK293 calcium flux, Fluo-4, BAM8-22 antagonism; hits give low values; B-score at 10 µM; 310,000 tested, 1.3% active;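 active = calcium-response B-score plate-corrected more than 3 library SD below zero, starting fluorescence within 5 deviations, no agonist response on first addition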;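 note: peak minus trough fluorescence over baseline after final BAM8-22 challenge near maximal dose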
RGS4 act: potentiators or activators of RGS4; AID 463111; B-score at 10 µM; HEK293 M3R/inducible RGS4, carbachol calcium flux Fluo4; hits give low values; 310,000 tested, 0.92% active;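 active = B-score of the integrated calcium signal more than 4 SD below the library mean, with starting fluorescence not abnormally high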;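 note: negative B-score means reduced calcium response which marks RGS4 activation or potentiation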
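test system = M3R-expressing HEK293 line, RGS4 induced by doxycycline | probe or stimulus = carbachol at ECmax as muscarinic agonist stimulus | timing = dye loading 30 min 37 °C, buffer rest 30 min RT | signal = calcium dye Fluo4 fluorescence | evaluation = B score from integrated fluorescence ratio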
RGS4 block: inhibitors of human RGS4; AID 463165; 310,000 tested, 0.45% active; B-score at 10 µM; P49798; HEK293 M3R/RGS4 inducible, Fluo-4 calcium flux; hits give high values; triggered by carbachol at its EC20;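 active = B-score, a plate-corrected calcium signal, over three deviations above library mean, with baseline fluorescence within five deviations of library mean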;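 note: RGS4 expression induced by doxycycline in cells with stable M3 receptor; B-score is computed from the integrated fluorescence ratio over baseline after carbachol; higher B-score means a larger calcium signal and so more RGS4 inhibition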
MrgX1 PAM: human MrgX1 positive allosteric modulation, primary screen | Q96LB2 | MrgX1-HEK293, Fluo-4 calcium flux, FDSS; hits give high values | B-score at 10 µM | 310,000 tested, 0.63% active | AID 588675;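 active = plate-corrected calcium response at least 3 library SD above typical, normal starting fluorescence, not activating the receptor alone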;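 note: compound read alongside a low EC10 to EC30 dose of BAM8-22 agonist; peak minus trough fluorescence over baseline measured at the second addition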
RGS4 activ val: RGS4 activation, validation assay; shares compounds with RGS4 act; inhibition, % at 10 µM; 1,100 tested, 89% active; HEK293 M3R/RGS4 inducible, carbachol calcium flux Fluo4;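 active = inhibition above 3 SD of the buffer control wells, cut at about 41% in these data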;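 note: signal is the integrated peak-minus-minimum Fluo4 fluorescence over baseline ratio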
M3R Ca counter: RGS4 activator counter-screen hit in non-induced cells | 1,100 tested, 82% active | inhibition, % at 10 µM | HEK293 M3R non-induced RGS4, Fluo4 calcium flux; after carbachol challenge at its EC90 | AID 602283 | shares compounds with RGS4 act;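 active = inhibition exceeding 3 SD of buffer-only control wells, cut at about 26% in these data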;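 note: percent drop in integrated peak-minus-baseline over baseline Fluo4 ratio after carbachol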
Numbers without * were called inactive; i = inactive; x = not tested or not shown. Only some compounds are listed: those with a hit (about 4.7% of all), similar ones and a draw of the others.

SMILES | Cl transport mod | MrgX1 agonist | MrgX1 antagonist | RGS4 act | RGS4 block | MrgX1 PAM | RGS4 activ val | M3R Ca counter
CCCCC(CC)C(=O)Oc1ccc(O)c(C(C)(C)C)c1 (configuration not stated) | 0.52 | i | i | -7.7* | i | i | 92* | 87*
CS(=O)(=O)c1ccc2nc(NC(=O)c3ccc(Cn4cc(Br)cn4)o3)sc2c1 | x | i | i | -8.8* | i | i | 63* | 0
CC(C)(C)n1nnnc1C(c1ccccc1F)N(Cc1ccco1)CC1CCCO1 (configuration not stated) | x | i | i | i | i | i | x | x
C=CCC1NS(=O)(=O)OCC1C(C)C (configuration not stated) | x | i | i | i | i | i | x | x
CC(=O)N(C)c1ccc(NC(=O)Nc2ccccc2C)cc1 | -0.18 | i | i | i | i | i | x | x
COC(=O)Cn1c(=O)n(CCc2ccccc2)c(=O)c2c3c(sc21)CCCC3 | 2.1 | i | i | -7.8* | i | i | 92* | 89*
Cc1ccc(C)c(N2C(=O)CC(Cc3ccc(Br)cc3)C2=O)c1 (configuration not stated) | x | i | i | i | i | i | x | x
C/C(=N\NC(=O)C1(C)CC1(Br)Br)c1cccc(NC(=O)c2ccc(C)o2)c1 (configuration not stated) | x | i | i | -12* | i | 7* | 92* | 81*
COc1ccc(N2C(=O)CSC2c2cccc(OC)c2OC)cc1 (configuration not stated) | 0.077 | i | i | -11* | i | i | 86* | 46*
CCOC(=O)c1c(NC(=O)/C=C/C(=O)O)sc(C)c1-c1ccc(C(C)(C)C)cc1 | -0.67 | i | -5.2* | -12* | i | i | 92* | 90*
COc1ccc(-c2noc(CCC(=O)NC3CCCCCC3)n2)cc1 | x | i | i | i | i | i | x | x
Cc1ncc(CO)c2c1Oc1nc(-c3ccccc3)nc(SCC(=O)N3CCCCC3)c1C2 | x | i | i | -7.8* | i | i | 76* | 40*
Cc1cc(CNC(=O)c2cccc(OC3CCN(S(=O)(=O)N(C)C)CC3)c2)on1 | x | i | i | i | i | i | x | x
COCCn1c(-c2ccc(Cl)cc2)nc2c(c(=O)c3ccccc3n2C)c1=O | -2.6 | i | i | i | i | i | x | x
Cc1ccc2nccc(C(=O)N3CCCC(N4CCN(c5ccc(F)cc5)CC4)C3)c2c1 (configuration not stated) | x | i | i | i | i | i | x | x
CCc1ccc2c(c1)Sc1ccccc1CC2N1CCN(C)CC1 (configuration not stated) | x | i | i | -8.9* | i | i | 92* | 90*
O=C(c1ccccc1)c1ccc(N2CCN(C(=O)c3cccc(F)c3F)CC2)c(F)c1 | x | i | i | i | i | i | x | x
COc1ccc(C(=O)N=c2sc3c(C)ccc(OC)c3n2C)cc1OC | -0.5 | i | i | -7.7* | i | i | 86* | 50*
CC12CNCC(C)(CN(C(c3ccccc3)c3ccccc3)C1)C2 | -0.0067 | i | i | -7.7* | i | i | 66* | 27*
O=C1OC(N2C(=O)CC[C@H]2C(=O)Nc2ccc3c(c2)OCO3)c2ccccc21 (some centres not stated) | x | i | i | i | i | i | x | x
CSc1cccc(CNC(=O)C2CCC(=O)N(CC3CCCCC3)C2)c1 (configuration not stated) | x | i | i | i | i | i | x | x
CCOC(=O)C(=CNc1ccc(NC2=NCC(C)(C)S2)cc1)C(=O)OCC | -2.1 | i | i | -11* | i | i | 79* | 84*
CCOC(=O)C(C(C)=O)c1c(Br)c(O)c(O)c2c(C(=O)c3ccc(C)cc3)coc12 (configuration not stated) | -2.3 | i | i | -9.2* | i | i | 42* | 39*
CCN1CCN(C(C)CCc2ccccc2)CC1 (configuration not stated) | x | i | i | i | i | i | x | x
CC(C)n1cc([C@@H]2C[C@H]3CN(Cc4cccc(Cl)c4)C(=O)[C@]34CCCN24)cn1 | x | i | i | -7.6* | i | i | 46* | 84*
SMILES | Cl transport mod | MrgX1 agonist | MrgX1 antagonist | RGS4 act | RGS4 block | MrgX1 PAM | RGS4 activ val | M3R Ca counter
O=C(c1ccc(Br)s1)N1CCN(c2ccccn2)CC1 | x | i | i | i | i | i | x | x
Cc1ccccc1-c1nn2c(-c3ccccc3)nnc2s1 | -2.3 | i | i | -7.7* | i | i | 0 | 0
O=C(NC(=S)Nc1ccc(CN2CCOCC2)cc1)c1ccc(-c2cccc(Cl)c2)o1 | -0.24 | i | i | -9.9* | i | i | 94* | 91*
CCCCc1n[nH]c(=S)n1Cc1ccc(C)cc1 | 0.77 | i | i | -8.3* | i | i | 72* | 29*
COc1ccc(NS(=O)(=O)c2ccc3oc(SC(C)C(N)=O)nc3c2)cc1 (configuration not stated) | x | i | i | i | i | i | x | x
O=C(COc1ccccc1)Nc1sc2c(c1C(=O)NCc1cccnc1)CCCC2 | x | i | i | i | i | i | x | x
CN1CCN(CCC(=O)N2c3ccccc3Sc3ccc(Cl)cc32)CC1 | x | i | i | i | i | i | x | x
CCN(CC)CCNC(C(=O)Nc1cccc(C(C)=O)c1)c1ccccc1 (configuration not stated) | -0.27 | i | -5* | -13* | i | i | 90* | 45*
O=C(CN1CCCCCC1)N1c2ccccc2Sc2ccccc21 | 0.27 | i | i | -11* | i | i | 92* | 92*
Cc1ccc2cc(NC(=O)c3ccc(C(C)(C)C)cc3)ccc2n1 | x | i | i | -8.2* | i | i | 84* | 81*
C[C@]12CCC(=O)C=C1CC[C@@H]1[C@@H]2CC[C@@]2(C)[C@H]1CC[C@]2(O)C(=O)CO | 0.079 | i | i | i | i | i | x | x
Cc1ccccc1-n1ccnc1SCC(=O)NC1CCCC1 | x | i | i | i | i | i | x | x
O=C(CN1CCCCC1)Nc1ccccc1Oc1ccccc1 | -3.4 | i | i | -8.2* | i | i | 61* | 84*
CCOC(=O)c1ccc(NC(=O)Nc2ccc(OC)c(OC)c2)cc1 | -1.1 | i | i | i | i | i | x | x
